From PubChem
CHOP UPR activ – activators of apoptotic arm of unfolded protein response (CHOP); CHO-CHOP luciferase reporter, UPR activation, luminescence; percent of tunicamycin response over DMSO baseline; activation, % at 10 µM; 330,000 compounds, 0.34% hits;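 active = at 10 µM dose, activation of 40% or more, normalized to positive control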;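 also: 100% = tunicamycin at 10 µg/mL and 0% = DMSO alone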
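Test system: CHO-CHOP cells, stable luciferase reporter of PERK-eIF2a-CHOP signalling | Quantity: 500 CHO-CHOP cells per well | Buffer or medium: F12 plus 10% serum | Compound dosing: 10 µM single point, 0.5% DMSO | Schedule: 6 h compound treatment, 37 °C | Signal: Luciferase luminescence | Control set: Tunicamycin high control, DMSO low control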
NOD2 RIPK2 PPI – blocks binding of human NOD2 to RIPK2 | O43353 | CHO BLA complementation NOD2-RIPK2, CCF4 ratio | inhibition, % at 4.98 µM | 360,000 compounds, 0.38% hits; in the data active = inhibition above about 21%;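 also: 0% = vehicle only and 100% = reference blocker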
TLR4-MyD88 BLA – inhibitors of human TLR4-MyD88 binding; O00206+Q99836; HeLa CL3-4 TLR4/MyD88 BLA complementation, FRET ratio; AID 861; 200,000 compounds, 0.18% hits; inhibition, % at 8.4 µM; in the data active = inhibition above about 25%;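 also: 0% = vehicle and 100% = reference inhibitor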
UPR XBP1 act – adaptive UPR (XBP1) activation. CHO-XBP1 luciferase reporter, IRE1-XBP1 UPR activation, luminescence; percent of tunicamycin response, DMSO as zero. activation, % at 20 µM. 330,000 compounds, 0.33% hits. AID 463104;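 active = versus positive control, 20 µM dose yields 30% or more activation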;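 also: 100% = tunicamycin at 10 µg/mL and 0% = DMSO only wells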
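assay system = CHO-XBP1 luciferase reporter cells | amount = 1000 cells/well | buffer or medium = F12 plus 10% FBS | compound dosing = single point, 20 µM final compound, 1% DMSO | incubation = 16-18 h cell attachment at 37 °C, then 6 h compound exposure | detection = Steady-Glo luminescence read | controls = tunicamycin 10 µg/mL and vehicle-only wells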
CHOP inhibitor – inhibitors of CHOP induction in ER stress response; CHO-K1 CHOP-promoter luciferase, tunicamycin-induced, 15-18 h; 220,000 compounds, 3.8% hits; inhibition, % at 10 µM;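 active = compounds that reduced the stress-induced luciferase reporter signal by more than about 70% of percent inhibition, limit read from the data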;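 also: 0% = tunicamycin plus vehicle and 100% = wells without tunicamycin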
TLR9-MyD88 block – blocks human TLR9 binding to MyD88; 340,000 compounds, 0.21% hits; inhibition, % at 4.98 µM; CHO BLA complementation TLR9-MyD88, CCF4 FRET ratio; Q9NR96+Q99836; AID 504734;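 active = inhibition above the mean over all tested compounds plus 3 SD, cut at about 21% in these data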;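 also: 0% = DMSO only wells and 100% = clavulanate BLA inhibitor control wells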
UPR CHOP confirm – apoptotic UPR (CHOP) activation, confirmed. CHO-CHOP cells, CHOP-luciferase reporter luminescence; percent of tunicamycin response, DMSO as zero. AID 463112. activation, % at 10 µM. shares compounds with CHOP UPR activ. 1,000 compounds, 64% hits; in the data active = activation above about 33%;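 also: 0% = DMSO wells and 100% = tunicamycin 10 µg/mL wells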
An asterisk follows results filed as active; x = not tested or not shown. The entries come from a sample that favours hits as a whole.

SMILES | CHOP UPR activ | NOD2 RIPK2 PPI | TLR4-MyD88 BLA | UPR XBP1 act | CHOP inhibitor | TLR9-MyD88 block | UPR CHOP confirm
COc1ccc(C(C)=O)cc1COC(=O)c1cc(=O)c2ccccc2o1 | 2.0 | -7.0 | x | -3.6 | x | -0.7 | x
CC(C)(C)C(C(=O)NCc1ccccc1)N1CCN(C(=O)C2CCCO2)CC1 (centres undefined) | x | -3.1 | x | x | x | x | x
C=CCN(C(=O)c1csnn1)C(C(=O)NCc1ccc(F)cc1)c1ccccc1 (centres undefined) | 0.4 | -13.1 | x | -4.6 | x | -2.5 | x
CN(C)S(=O)(=O)c1ccc(Cl)c(NC(=O)COC(=O)CCC2CCCCC2)c1 | -0.1 | 4.5 | x | 0.8 | x | -11.8 | x
Cc1ccnc(Nc2nc(-c3ccc(O)c(O)c3)cs2)c1 | 75.9* | 1.0 | x | -0.3 | x | -16.8 | 181.3*
CCN1CCN(c2ncnc3sc4c(c23)CCC(C)C4)CC1 (centres undefined) | -0.9 | -5.6 | x | -2.5 | x | -1.8 | x
CN1CCC(NC(=S)NC2CC2)CC1 | 87.5* | -7.5 | -18.7 | -5.8 | -11.9 | -4.9 | -1.1
CCOc1ccc(/C=N/Nc2nc(C)cs2)c(O)c1 | 3.0 | -3.1 | x | 1.5 | x | 6.2 | x
Cc1noc2ncnc(Sc3ccc(Cl)cc3)c12 | 188.4* | -0.5 | 16.5 | -6.3 | -7.3 | -6.8 | 117.9*
Nc1ncc(Br)cc1S(=O)(=O)NCCc1ccccc1 | -0.6 | 0.3 | x | -5.8 | x | -3.7 | x
Cc1ccc(C(=O)Nc2ccc3c(c2)nc(CCNC(=O)c2ccco2)n3C)cc1 | 5.5 | -7.5 | x | 1.4 | x | 5.2 | x
CS(=O)(=O)c1ccc(S(=O)CC(=O)Oc2ccc(Cl)cc2)c([N+](=O)[O-])c1 (centres undefined) | 51.5* | x | 19.9 | -8.8 | 108.0* | x | 24.2
Cc1oc2c(O)c(O)ccc2c(=O)c1-c1cnn(-c2ccccc2)c1 | 114.0* | -1.0 | -3.6 | 5.8 | -58.5 | 3.8 | 13.7
CCN1CCN(CC(=O)N2N=C(c3cccs3)CC2c2ccc(OC)c(OC)c2)C(=O)C1=O (centres undefined) | -1.3 | -19.4 | -13.5 | 0.7 | -10.3 | -7.6 | x
Cc1cc(C)nc(-n2nc(C)cc2Nc2ccccc2)n1 | 58.8* | -5.0 | -2.7 | 16.7 | -37.4 | -0.1 | 5.0
C1=CC2=NC34CCCCC3CC3=C(CCCC3)N4C2=CC1=NC1CCCCC1 (centres undefined) | 48.5* | 6.0 | x | 10.2 | x | 1.0 | 1.0
O=C1c2ccccc2C(=O)N1OS(=O)(=O)c1ccc(F)cc1 | x | -6.2 | x | x | x | -3.3 | x
Nc1nc(Nc2ccccc2)nc2ccccc12 | 2.7 | -4.0 | -6.5 | 9.2 | -13.2 | -79.7 | x
COc1c(Cl)cc(Cl)cc1/C=C/C(=O)c1ccc(NC(=O)c2cccs2)cc1 | 54.7* | 1.3 | 2.3 | 12.4 | -115.9 | 6.4 | 247.0*
Fc1ccc(N/N=C/c2ccncc2)c(F)c1 | 3.2 | 0.1 | 8.5 | 1.6 | -4.9 | 5.5 | x
O=C(Nc1ccccc1)C(c1ccccc1)c1ccccc1 | -1.5 | 15.3 | x | 1.8 | x | 5.1 | x
Cc1c(C#N)c(NC(=O)CCl)n(Cc2ccc(F)cc2)c1C | 65.2* | 2.2 | -1.3 | -0.2 | -91.6 | 0.1 | 73.6*
S=C(NCCCc1cnc[nH]1)NCCCN(Cc1ccc(Cl)cc1)c1ccc(Br)cn1 | x | 3.6 | x | x | x | x | x
N#CC(Cc1ccc(O)c(O)c1)C(=O)N1CCc2ccccc21 (centres undefined) | x | x | x | x | -7.3 | x | x
Cc1cc(N2CCN(c3ccccc3)CC2)nc(-n2nc(C)cc2C)n1 | 51.9* | 6.6 | -3.3 | 13.3 | -111.1 | -1.9 | 3.9
SMILES | CHOP UPR activ | NOD2 RIPK2 PPI | TLR4-MyD88 BLA | UPR XBP1 act | CHOP inhibitor | TLR9-MyD88 block | UPR CHOP confirm
O=C(O)c1ccccc1C(=O)Nc1cccc([N+](=O)[O-])c1 | 1.3 | 7.2 | x | 0.7 | 1.3 | 3.1 | x
Oc1ccc(-c2csc(Nc3cccc4ccccc34)n2)cc1O | 131.0* | 10.5 | x | 10.0 | x | -3.1 | 141.9*
CCOC(=O)c1cc(-c2ccc(/C=C3/C(=O)N(c4ccc(C(=O)O)cc4)N=C3C)o2)ccc1Cl | 87.0* | 0.0 | x | 6.1 | x | 3.5 | 135.5*
COc1ccc(C2=NNC(c3cc(Cl)cc4c3OCOC4)C2)c(O)c1 (centres undefined) | -1.1 | x | 4.8 | 0.7 | 2.5 | x | x
N#Cc1c(Cl)cccc1Oc1ccc(S(=O)(=O)Nc2ccccc2)cc1 | 0.9 | 5.6 | x | -4.9 | 4.0 | x | x
COc1ccc2c(C(=O)CCl)c[nH]c2c1 | 237.9* | -3.3 | x | -5.2 | -149.1 | 9.4 | 205.3*
O=C(c1ccccc1F)N1CCN(c2ccccc2)CC1 | -0.9 | 19.5 | 1.4 | -2.7 | -6.5 | -10.4 | x
Cc1ccc(C(=O)NN2C(=O)/C(=C/c3cn(C)c4ccccc34)SC2=S)cc1 | x | -11.8 | -2.5 | x | 25.7 | -12.0 | x
COc1cccc(N=Cc2c(O)c3ccccc3oc2=O)c1 | 100.7* | -7.3 | x | 108.2* | x | -2.0 | 52.2*
CCN(CC)Cc1c(O)ccc2c1O/C(=C\C=C\c1ccccc1)C2=O | 69.3* | 12.8 | x | -0.6 | -0.2 | 15.3 | 1.5
CCOC(=O)c1sc(Nc2ccccc2)nc1C | 4.4 | 4.2 | -4.3 | 3.5 | 31.8 | -5.8 | x
Cc1c(C#N)c(NC(=O)CCl)n(Cc2ccccc2)c1C | 112.9* | 5.9 | 6.3 | -4.9 | -11.5 | 1.8 | 56.6*
O=C(/C=C/c1cccnc1)c1ccc(NC(=O)c2cccc(Br)c2)cc1 | 91.3* | 15.0 | 0.3 | 9.7 | -46.7 | -0.1 | 196.8*
Cc1ccc(C)c2sc(N3CCN(C(=O)c4ccc([N+](=O)[O-])o4)CC3)nc12 | 82.8* | 6.3 | x | 6.8 | x | 3.6 | 60.8*
CC1(C)C(=O)Nc2ccccc2N1C(=O)Cn1ncc(Cl)c(Cl)c1=O | 50.1* | -3.7 | x | 1.6 | -103.5 | 5.0 | 4.2
Cc1c(NC(=O)COC(=O)CCc2c[nH]c3ccccc23)c(=O)n(-c2ccccc2)n1C | -0.6 | 4.3 | x | -2.7 | x | -6.7 | x
CC(C)Cc1nc2oc3c(N4CCN(CCO)CC4)ncnc3c2c2c1CCCC2 | 44.3* | 7.0 | 16.7 | 5.7 | 56.8 | -0.2 | -0.9
CSc1nc(N)c2c(n1)N(C)C=NS2(=O)=O | x | -15.2 | x | x | x | 4.4 | x
Cc1ccc(S(=O)(=O)N[C@@H](CO)C(=O)N[C@@H](Cc2ccc(O)cc2)C(=O)O)cc1 | 0.7 | -12.3 | x | -0.9 | x | -2.9 | x
Nc1ncc(S(=O)(=O)c2ccc(Cl)cc2)c(N)n1 | -0.8 | 1.9 | x | -2.2 | x | -0.5 | x
CCOC(=O)c1c(-c2ccccc2)oc2ccc(O)cc12 | 0.3 | -9.0 | x | 1.4 | x | 2.6 | x
C=CCNC(=O)/C(C#N)=C\c1cc(Cl)c(O)c(OCC)c1 | x | -4.2 | 1.7 | x | -1.2 | -6.8 | x
